# Assays:
# [1] = test system: Micrococcus luteus; assay: Antimicrobial activity against Micrococcus luteus by broth dilution method; format: functional
# In short: (§1)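 Broth dilution per NCCLS guidelines; compounds in DMSO (at most 5% of total volume) incubated with bacteria (Institut Pasteur strains) in PB medium, 37 °C, 24 h with stirring. Growth read as optical density at 630 nm. Triplicate, averaged. Where growth was absent, medium plated on rich solid medium to tell bacteriostatic from bactericidal.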
# [2] = test system: Escherichia coli; assay: Antimicrobial activity against Escherichia coli by broth dilution method; format: functional; in short: as §1
# [3] = test system: CCRF-CEM; assay: Cytotoxicity against human wild type CEM cells after 72 hrs; format: functional, cell-based
# In short: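 CCRF-CEM (CEM-WT) acute lymphoblastic leukemia cells grown in RPMI 1640 with L-glutamine, 10% FCS, penicillin/streptomycin, 5% CO2, 37 °C. Serial dilutions in medium (10^-4 to 1 mg/mL) added to 2 × 10^5 cells/mL without medium renewal. Cells counted with a particle counter over time. IC50 taken at 72 h; triplicate, averaged.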
smiles,measurement,setting,value
CC1=CC2C(CC1)C(C)(C)OC21CC(=O)C=CC1=O (configuration not stated) [CONIDIONE],MIC,[1],> 2000 µM
same,MIC,[2],> 2000 µM
CC(C)=CCCC1(C)C=Cc2cc(O)ccc2O1 (configuration not stated) [CORDIACHROMENE A],MIC,[1],510 µM
same,IC50,[3],30 µM
same,MIC,[2],> 2000 µM
Cc1ccc2c(c1)-c1cc(O)ccc1OC2(C)C [DIDEHYDROCONICOL],MIC,[1],510 µM
same,MIC,[2],> 2000 µM
CC1=C[C@@H]2c3cc(O)ccc3OC(C)(C)[C@@H]2CC1 [EPICONICOL],MIC,[1],130 µM
same,IC50,[3],60 µmol
same,MIC,[2],> 2000 µM
COC(C)(C)[C@H]1CCC(C)=C[C@H]1c1cc(O)ccc1O [METHOXYCONIDIOL],MIC,[1],> 2000 µM
same,MIC,[2],> 2000 µM

# — ChEMBL document CHEMBL1158816, “Meroterpenes from the ascidian Aplidium aff. densum” (J Nat Prod, 2005)
